# From PubChem BioAssay
# This is a sample that favours compounds with a hit; in the whole collection about 3.3% have one here.
# rCAG RNA binder = r(CAG) repeat RNA binding | AID 651821 | actives 1.3% (n = 370,000) | TO-PRO-1 dye displacement fluorescence | inhibition, % at 3 µM;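 active = inhibition above the plate cutoff, the mean of all test compounds on that plate plus 3 SD, cut at about 35% in these data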;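 also: 0% = DMSO alone and 100% = 100 µM mitoxantrone as full dye displacement; higher means more dye released from RNA so lower well fluorescence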
# mABHD4 FP = inhibits mouse alpha/beta hydrolase domain 4 | Q8VD66 | purified mABHD4, FP-Rh probe fluorescence polarization | inhibition, % at 8.92 µM | actives 0.54% (n = 370,000);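 active = inhibition exceeding the mean over every tested compound plus 3 SD, cut at about 30% in these data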;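 also: 0% = plate median of compound wells and 100% = S159A mutant with DMSO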
#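 Assay system: mouse ABHD4 enzyme, wild type / Also added: fluorescent activity-based probe FP-Rh / Doses: single nominal dose of 8.92 µM, 0.89% DMSO final / Timing: 45 min compound pre-incubation plus 60 min probe step, 25 °C / Signal: FP readout, ex 525 nm / em 598 nm / Control set: S159A mutant/DMSO as 100%, compound-well median as 0%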
# SIAE inh = inhibitors of human sialic acid acetylesterase SIAE; Q9HAT2; SIAE FP-Rh probe binding, fluorescence polarization; inhibition, % at 9.66 µM; actives 0.69% (n = 370,000);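 active = inhibition above a cutoff: mean of compounds within the control limits plus 3 SD of those, cut at about 17% in these data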;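 also: 0% = plate median of compound wells and 100% = probe without SIAE protein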
# HTRA1 inhibitor = blocks human HTRA1 serine peptidase; recombinant HTRA1, FP-rhodamine activity-based probe, fluorescence polarization; AID 504803; Q92743; inhibition, % at 5.96 µM; actives 0.5% (n = 340,000); in the data active = inhibition above about 36%;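 also: 0% = enzyme with DMSO and 100% = wells lacking enzyme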
# PRMT1 FP inh = PRMT1 (human) inhibition, primary screen | Q99873 | recombinant PRMT1, activity-based probe fluorescence polarization | inhibition, % at 2.79 µM | actives 1.3% (n = 370,000) | AID 652257;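 active = inhibition above about 21% made by adding two undisclosed values, limit read from the data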
# Target sequence (Q99873 whole entry, looked up): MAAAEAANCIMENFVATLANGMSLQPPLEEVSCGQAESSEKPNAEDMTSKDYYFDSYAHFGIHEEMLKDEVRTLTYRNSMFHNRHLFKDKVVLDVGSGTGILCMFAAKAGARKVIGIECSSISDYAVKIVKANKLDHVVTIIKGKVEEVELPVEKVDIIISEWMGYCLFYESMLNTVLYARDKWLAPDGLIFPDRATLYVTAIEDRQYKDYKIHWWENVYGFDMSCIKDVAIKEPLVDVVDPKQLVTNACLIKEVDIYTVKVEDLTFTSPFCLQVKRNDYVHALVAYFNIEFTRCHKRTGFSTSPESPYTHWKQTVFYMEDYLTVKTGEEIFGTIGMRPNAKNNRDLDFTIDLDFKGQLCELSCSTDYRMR
# rCAG binder conf = r(CAG) RNA repeat binding, confirmation; shares compounds with rCAG RNA binder; TO-PRO-1 dye displacement fluorescence; inhibition, % at 3 µM; actives 70% (n = 4,300);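 active = inhibition above a per-plate cutoff, the mean inhibition of sample wells plus 3 SD, cut at about 35% in these data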;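 also: loss of TO-PRO-1 fluorescence as compound displaces dye from 1x1 AA loop RNA; 0% = DMSO only wells and 100% = 100 µM mitoxantrone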
# dCAG dye counter = disrupts DNA CAG TO-PRO-1 complex, flagging rCAG hits; shares compounds with rCAG RNA binder; d(CAG) DNA oligo TO-PRO-1 dye displacement, fluorescence; inhibition, % at 3 µM; actives 94% (n = 4,300);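 active = inhibition above its plate's cutoff, the mean test-well inhibition plus 3 SD, cut at about 4.8% in these data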;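 also: 0% = DNA dye mix with DMSO and 100% = 100 µM mitoxantrone; hits displace the dye from DNA and so lower well fluorescence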
# * marks the source's active call; other numbers are inactive results; / = no result shown.
SMILES,rCAG RNA binder,mABHD4 FP,SIAE inh,HTRA1 inhibitor,PRMT1 FP inh,rCAG binder conf,dCAG dye counter
Oc1ccc(-c2csc(Nc3ncccn3)n2)c(O)c1,8,-1,-5,4,-3,/,/
COC(=O)Cn1c(CCS(=O)(=O)c2ccc(C)c(C)c2)nc2ccccc21,-3,1,-6,-3,-1,/,/
Cc1[nH]c2ccc(OC(F)(F)F)cc2c1CCN1C(=O)c2ccc(C(=O)O)cc2C1=O,48*,17,4,-21,-6,44*,13*
COc1ccccc1Cc1c(-c2cccc(Cl)c2)nc2ccc(Br)cn12,38*,-3,-10,/,4,22,4
CN1C2CCC1CC(NC(=O)c1cc(S(=O)(=O)N(C)C)c(Cl)cc1Cl)C2 (stereo unspecified),2,-2,-1,-2,-1,/,/
CC(C)(C)c1ccc(S(=O)(=O)NC(=O)C2(C)CCN2C(=O)C2(c3ccc(Cl)cc3)CC2)cc1 (stereo unspecified),71*,17,-2,/,3,59*,21*
COc1ccc(S(=O)(=O)Nc2ccccc2C(=O)Nc2nc(-c3ccc(F)cc3)cs2)cc1OC,87*,-22,-8,-32,3,89*,71*
O=C(Nc1ccc(S(=O)(=O)Nc2cnc3ccccc3n2)cc1)c1ccc([N+](=O)[O-])cc1Cl,49*,0,-2,-18,3,33,6.0*
CCN(CC)CCOC(=O)C(c1ccccc1)c1ccccc1,-3,-6,-3,1,0,/,/
C#CCN1CC(N(C)CCCO)CS1(=O)=O (stereo unspecified),3,2,3,/,-3,/,/
O=C(CCN1C(=O)/C(=C\C=C\c2ccccc2)SC1=S)Nc1ccc(C(=O)O)cc1,46*,-51,-15,-35,3,78*,43*
Cc1c(C)c2c(OCC(=O)N[C@@H](Cc3ccccc3)C(=O)O)cc3c(c2oc1=O)CCC(C)(C)O3,45*,-3,-10,-19,-2,48*,13*
CCc1nnc(NS(=O)(=O)c2ccc(NC(=O)c3ccc(S(=O)(=O)N(CC)CC)cc3)cc2)s1,76*,-19,-10,-4,2,67*,29*
Cc1ccc(N=C2NC(=O)/C(=C\c3ccco3)S2)cc1,42*,14,6,10,6,34,15*
Cc1cc(C)cc(N(CC(=O)Nc2cc(C)ccc2C)S(=O)(=O)c2c(C)[nH]c(=O)[nH]c2=O)c1,26,-12,-9,5,-1,/,/
CCOC(=O)C1CN(S(=O)(=O)c2ccc(OC)cc2)c2cc(CC(=O)OC)ccc2O1 (stereo unspecified),-7,-7,-4,-3,3,/,/
CCN(CC)c1ccc(C(=O)N2CCN(Cc3ccccc3)CC2)cc1,-10,-3,1,0,-1,/,/
O=C1CCN(Cc2ccccc2)C=C1c1cccc(O)c1,2,-9,4,5,5,/,/
CC1CCCCN1C(=O)NC1CC(=O)N(c2ccc3c(c2)OCCO3)C1 (stereo unspecified),-1,1,5,-3,-3,/,/
Cc1ccccc1NS(=O)(=O)c1ccc2oc(=O)ccc2c1,4,3,3,11,1,/,/
CC(C)(C)c1cc[n+](-c2[nH]c(=O)sc2/C=N/NC(=O)c2ccccc2[O-])cc1,-2,18,15,6,18,/,/
O=C(Cn1cc(COc2ccc(Cl)c(Cl)c2)nn1)NS(=O)(=O)c1ccccc1OC(F)(F)F,62*,-4,-4,/,3,48*,16*
Cc1nc(S/C(=C/c2ccc(-c3cc(Cl)ccc3C)o2)C(=O)O)n[nH]1,51*,10,6,21,0,81*,44*
O=C(N/N=C/c1ccccc1O)c1ccncc1,1,2,-4,7,-3,/,/
COc1ccc(S(=O)(=O)CC(=O)c2cc3cc(Br)ccc3oc2=O)cc1,51*,19,2,-16,11,48*,23*
Cc1cc(NC(=O)CSc2nncc(=O)n2N)no1,1,-4,5,4,8,/,/
